Measurements taken from ChEMBL document CHEMBL1938344, “Antiangiogenic activity of 3,4-seco-cycloartane triterpenes from Thai Gardenia spp. and their semi-synthetic analogs” (Bioorg Med Chem Lett, 2012).
Calls of active or inactive are those of the source. No cut-off for these calls is given here.

What was measured:
Aorta [1] = test: Antiangiogenic activity in Wistar rat thoracic aortic rings assessed as inhibition of microvessel sprouting at 25 uM after 7 days by phase-contrst microscopy; assay type: functional; conditions: 168 h
Method in brief: (§1)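 Thoracic aorta from six-week-old SPF male Wistar rat, everted, cut into 1-mm rings, embedded in porcine tendon collagen gel (30 min, 37 °C). Rings overlaid with RPMI 1640 plus 1% TIS+ containing compound doses or DMSO; 7 days at 37 °C, 5% CO2. Sprout length from cut end to capillary mid-point by phase-contrast microscopy; mean ± SD, n = 6.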

Aorta [2] = test: Antiangiogenic activity in Wistar rat thoracic aortic rings assessed as inhibition of microvessel sprouting after 7 days by phase-contrst microscopy; assay type: functional, tissue-based; method in brief: as §1
HUVEC [3] = test: Antiangiogenic activity in HUVEC assessed as inhibition of cell proliferation after 72 hrs by WST-8-based spectrophotometry; assay type: functional; conditions: Homo sapiens
Method in brief: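 Cells seeded in HuMedia EG2, 24 h at 37 °C, 5% CO2, then fresh medium with graded doses or DMSO vehicle for 72 h. Proliferation read by WST-8 at 450 nm; mean ± SD, n = 5; IC50 from dose–response.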

HUVEC [4] = test: Antiangiogenic activity in HUVEC assessed as inhibition of tubule formation after 12 hrs by inverted light microscopy; assay type: functional, cell-based; conditions: Homo sapiens
Method in brief: (§2)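 Cells suspended in HuMedia EG2 with graded doses or DMSO vehicle, seeded onto solidified Matrigel and incubated 12 h at 37 °C, 5% CO2. Capillary-like tube length measured microscopically against vehicle control; mean ± SD, n = 5.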

HUVEC [5] = test: Antiangiogenic activity in HUVEC assessed as inhibition of tubule formation at 5 uM after 12 hrs by inverted light microscopy; assay type: functional, cell-based; conditions: Homo sapiens; method in brief: as §2
HUVEC [6] = test: Antiangiogenic activity in HUVEC assessed as inhibition of tubule formation at 20 uM after 12 hrs by inverted light microscopy; assay type: functional, cell-based; conditions: Homo sapiens; method in brief: as §2
HUVEC [7] = test: Antiangiogenic activity in HUVEC assessed as inhibition of VEGF-induced cell migration at 50 uM after 6 hrs by boyden chamber assay; assay type: functional, cell-based; conditions: Homo sapiens
[8] = target: T1, Mitogen-activated protein kinase; ERK1/ERK2 (Homo sapiens) (UniProt P27361+P28482); test: Inhibition of VEGF-induced Erk1/2 phosphorylation in HUVEC at 2.5 to 10 uM pretreated for 60 mins prior VEGF stimulation measured after 10 mins by Western blotting; assay type: protein assay; conditions: TDE = time-dependent effect
T1 sequence (P27361 whole entry, looked up): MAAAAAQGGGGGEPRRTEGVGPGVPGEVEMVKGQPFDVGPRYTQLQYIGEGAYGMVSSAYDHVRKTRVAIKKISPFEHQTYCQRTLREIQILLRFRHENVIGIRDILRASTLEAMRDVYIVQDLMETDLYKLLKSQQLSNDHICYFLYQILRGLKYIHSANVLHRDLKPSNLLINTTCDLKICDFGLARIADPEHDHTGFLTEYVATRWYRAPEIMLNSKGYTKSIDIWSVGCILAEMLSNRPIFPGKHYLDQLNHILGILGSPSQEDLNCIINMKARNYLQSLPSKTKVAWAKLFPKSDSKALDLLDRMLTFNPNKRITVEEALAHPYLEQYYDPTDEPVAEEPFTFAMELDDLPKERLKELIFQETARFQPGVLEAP
T1 sequence (P28482 whole entry, looked up): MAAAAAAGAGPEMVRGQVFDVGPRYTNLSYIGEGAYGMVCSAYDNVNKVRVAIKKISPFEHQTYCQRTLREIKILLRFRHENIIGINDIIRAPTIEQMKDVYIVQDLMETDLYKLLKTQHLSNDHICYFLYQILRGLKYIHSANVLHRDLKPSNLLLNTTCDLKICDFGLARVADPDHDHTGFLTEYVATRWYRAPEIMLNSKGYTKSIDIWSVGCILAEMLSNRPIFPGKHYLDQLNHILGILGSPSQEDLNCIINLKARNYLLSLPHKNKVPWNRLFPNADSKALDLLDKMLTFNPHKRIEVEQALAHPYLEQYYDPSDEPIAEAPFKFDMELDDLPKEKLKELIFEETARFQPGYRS
Method in brief: (§3)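 Cells pretreated 1 h with 0–10 µM compound or DMSO, then stimulated with VEGF (10 ng/mL) for 10 min, PBS-washed, lysed with M-PER, protein by microBCA. Blots probed for phospho-Erk1/2 or phospho-Akt (4 °C overnight) and total Erk1/2 or Akt (room temperature); chemiluminescent detection; mean ± SD, n = 3.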

[9] = target: T1, Mitogen-activated protein kinase; ERK1/ERK2 (Homo sapiens); test: Inhibition of VEGF-induced Erk1/2 phosphorylation in HUVEC pretreated for 60 mins prior VEGF stimulation measured after 10 mins by Western blotting; assay type: protein assay; method in brief: as §3
HUVEC [10] = test: Inhibition of VEGF-induced Akt phosphorylation in HUVEC at 2.5 to 10 uM pretreated for 60 mins prior VEGF stimulation measured after 10 mins by Western blotting; assay type: cell-based; conditions: Homo sapiens; method in brief: as §3

Row | Structure (SMILES) | inhibition at 25 µM (Aorta [1]) [%] | also measured
1 | C=C1C(=O)O[C@@H]2C[C@@H]3[C@]4(CC[C@]5(C)[C@@H]([C@H](C)CC/C=C(\C)C=O)CC[C@@]35C)C[C@]4(CCC(=O)Oc3ccccc3)[C@H]12 | 10 | 
2 | C=C1C(=O)O[C@@H]2C[C@@H]3[C@]4(CC[C@]5(C)[C@@H]([C@H](C)CC/C=C(\C)C=O)CC[C@@]35C)C[C@]4(CCC(=O)N[C@@H](Cc3ccccc3)C(=O)OC)[C@H]12 | 10 | 
3 | C=C1C(=O)O[C@@H]2C[C@@H]3[C@]4(CC[C@]5(C)[C@@H]([C@H](C)CC/C=C(\C)C=O)CC[C@@]35C)C[C@]4(CCC(=O)NC(C)(C)C)[C@H]12 | 10 | 
4 | C=C1C(=O)O[C@@H]2C[C@@H]3[C@]4(CC[C@]5(C)[C@@H]([C@H](C)CC/C=C(\C)C=O)CC[C@@]35C)C[C@]4(CCC(=O)NCCCC)[C@H]12 | 10 | 
5 | C=C1C(=O)O[C@@H]2C[C@@H]3[C@]4(CC[C@]5(C)[C@@H]([C@H](C)CC/C=C(\C)C=O)CC[C@@]35C)C[C@]4(CCC(=O)N3C(=O)CCC3=O)[C@H]12 | 10 | 
6 | C=C1C(=O)O[C@@H]2C[C@@H]3[C@]4(CC[C@]5(C)[C@@H]([C@H](C)CC/C=C(\C)COC(=O)c6ccccc6)CC[C@@]35C)C[C@]4(CCC(=O)OC)[C@H]12 | 10 | 
7 | C=C1C(=O)O[C@@H]2C[C@@H]3[C@]4(CC[C@]5(C)[C@@H]([C@H](C)CC/C=C(\C)COC(=O)c6ccncc6)CC[C@@]35C)C[C@]4(CCC(=O)OC)[C@H]12 | 10 | 
8 | C=C1C(=O)O[C@@H]2C[C@@H]3[C@]4(CC[C@]5(C)[C@@H]([C@H](C)CC/C=C(\C)COC(=O)c6ccc7ccccc7n6)CC[C@@]35C)C[C@]4(CCC(=O)OC)[C@H]12 | 10 | 
9 | C=C1C(=O)O[C@H]2C[C@@H]3[C@@]4(CC[C@]5(C)[C@H]([C@@H](C)CC/C=C(\C)C=O)CC[C@@]35C)C[C@]4(CCC(=O)OC)[C@@H]12 [CORONALOLIDE METHYL ESTER] | 10 | 
10 | C=C1C(=O)O[C@@H]2C[C@@H]3[C@]4(CC[C@]5(C)[C@@H]([C@H](C)CC/C=C(\C)C=O)CC[C@@]35C)C[C@]4(CCC(=O)O)[C@H]12 [CORONALOLIDE] | 85 | 
11 | C=C1C(=O)O[C@@H]2C[C@@H]3[C@]4(CC[C@]5(C)[C@@H]([C@H](C)CC/C=C(\C)CO)CC[C@@]35C)C[C@]4(CCC(=O)OC)[C@H]12 [SOOTEPIN A] | 10 | 
12 | C=C1C(=O)O[C@@H]2C[C@@H]3[C@]4(CC[C@]5(C)[C@@H]([C@H](C)CCC=C(C)C)CC[C@@]35C)C[C@]4(CCC(=O)O)[C@H]12 [SOOTEPIN B] | 100 | inhibition (Aorta [2]): Dose-dependent effect; IC50 (Aorta [2]; 168 h): 4.46 µM; Activity (HUVEC [3]): Dose-dependent effect; IC50 (HUVEC [3]): 1.2 µM; IC50 (HUVEC [4]): 11.2 µM; inhibition (HUVEC [4]): Dose-dependent effect; inhibition (HUVEC [5]): Active; inhibition (HUVEC [6]): Active; Activity (HUVEC [7]): inactive; inhibition [8]: tde; inhibition [9]: Dose-dependent effect; inhibition (HUVEC [10]): inactive
13 | C=C(C)[C@@H]1CC[C@@H]2[C@]3(CC[C@]4(C)[C@@H]([C@H](C)CCC=C(C)C)CC[C@@]24C)C[C@]13CCC(=O)O [SOOTEPIN E] | 92 | 
14 | C=C1C(=O)O[C@@H]2C[C@@H]3[C@]4(CC[C@]5(C)[C@@H]([C@H](C)CCC=C(C)C)CC[C@@]35C)C[C@]4(CCC(=O)OC)[C@H]12 [TUBIFEROLIDE METHYL ESTER] | 40 | 
